# Shown are actives, neighbours in structure and some others; about 2.7% of the full set was active somewhere.
# PP1 inh – counter-screen for PP5 inhibitors: inhibitors of human PP1-alpha | 320,000 compounds, 0.9% hits | purified PP1alpha, OMFP fluorescence | P62136 | inhibition, % at 6.7 µM;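 active = inhibition above the mean inhibition of all tested compounds plus 3 SD, computed separately for each screening campaign, cut at about 15% in these data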
# Target sequence (P62136 whole entry, looked up): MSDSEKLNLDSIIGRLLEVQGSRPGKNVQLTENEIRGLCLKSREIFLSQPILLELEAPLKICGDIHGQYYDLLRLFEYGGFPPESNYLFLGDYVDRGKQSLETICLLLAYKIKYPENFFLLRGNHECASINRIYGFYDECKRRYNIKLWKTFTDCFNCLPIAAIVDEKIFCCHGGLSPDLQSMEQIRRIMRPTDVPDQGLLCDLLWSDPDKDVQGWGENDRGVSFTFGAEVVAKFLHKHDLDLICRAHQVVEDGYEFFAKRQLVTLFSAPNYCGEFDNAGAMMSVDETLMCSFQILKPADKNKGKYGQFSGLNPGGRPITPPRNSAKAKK
# TPT1 inhibitor – blocks Candida albicans tRNA 2'-phosphotransferase | 300,000 compounds, 0.81% hits | AID 1962 | recombinant caTPT1, FP RNA substrate dephosphorylation | inhibition, % at 5 µM;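 active = inhibition above the mean of all tested compounds plus 3 SD, set per screening campaign, cut at about 24% in these data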;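 also: plate controls were DMSO alone for no effect and ferristatin control at 100 nM for full effect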
# Rpn11 block – Rpn11 (human) deubiquitinase inhibition; AID 588493; human 26S proteasome, Ub4-pepOG fluorescence polarization; 20S core pre-blocked with epoxomicin; inhibition, % at 20 µM; O00487; 360,000 compounds, 0.59% hits;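 active = inhibition at 20 µM, scaled to each plate's controls, above about 33%, limit read from the data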
# CSN deneddyl inh – blocks human CSN-mediated cullin deneddylation | Purified CSN, SCF-Nedd8-OG deneddylation, fluorescence polarization | inhibition, % at 12.5 µM | 360,000 compounds, 0.38% hits | AID 651999;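 active = pattern-corrected inhibition above about 35%, with an unprinted fluorescence ratio check between 0.5 and 1.5, limit read from the data, passing the limit was not always enough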;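 also: 0% = enzyme with substrate and 100% = substrate without enzyme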
#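 Assay system: Purified human Csn5 enzyme expressed in HEK293T cells | Amount: Enzyme 0.24 nM | Measured by: Fluorescence polarization readout | Medium: Tris/NaCl/DTT buffer, pH 7.5 | Compound dosing: One concentration, 12.5 µM, 0.25% DMSO | Times: 90 min incubation of compound, enzyme and substrate at room temperature | Control set: no-enzyme wells high, enzyme-with-substrate wells low | Read-out: % inhibition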
# NadD inh – blocks S. aureus nicotinate mononucleotide adenylyltransferase. purified NadD enzyme, colorimetric absorbance read-out. inhibition, % at 20 µM. 360,000 compounds, 0.78% hits. AID 602399; in the data active = inhibition above about 26%
# HNF4A DNA FP – change in binding of human HNF4 alpha to DNA; P41235; HNF4a-FITC DNA binding, fluorescence polarization, 1 h; activity change, % at 10 µM; 360,000 compounds, 0.3% hits; in the data active = activity change above about 30%, passing the limit was not always enough
# Numbers without * were called inactive; i = inactive; / = not tested or not shown; + = active, no number.
SMILES,PP1 inh,TPT1 inhibitor,Rpn11 block,CSN deneddyl inh,NadD inh,HNF4A DNA FP
CCN(CC)c1ccc(C=Nc2ccccc2)c(O)c1,-1,14,6,1,1,10
COc1ccc(NS(=O)(=O)c2cccc(C(=O)N/N=C/c3ccc4c(c3)OCCO4)c2)cc1,17*,-5,-10,-4,6,1
COc1cccc(/C=N/NC(=O)c2nc(-c3ccccc3)cc(-c3ccccc3)n2)c1O,6,-1,-7,-5,29*,-5
O=C(N/C(=C\c1cccc(Br)c1)C(=O)N1CCOCC1)c1ccco1,-2,-5,3,0,-2,-3
COc1cccc2cc(-c3nnc(-c4ccccc4)o3)c(=O)oc12,-2,1,3,-5,1,-3
Cc1cccc(C(=O)NCCNc2nc3cc(C)c(C)cc3cc2C)c1,2,2,0,6,-4,60*
COc1cc(CNCCc2ccccc2)ccc1OCC(=O)NC(C)(C)C,-3,0,-3,106*,-4,0
N#CCn1c(Cc2ccccc2)nc2ccccc2c1=O,/,/,0,-2,-2,5
O=C(O)c1[nH]c2ccccc2c1C(c1cc(Cl)cc([N+](=O)[O-])c1O)c1c(C(=O)O)[nH]c2ccccc12,15*,1,16,-6,22,-21
O=C(CSc1nc(N2CCOCC2)nc(N2CCOCC2)n1)Nc1cccc(C(F)(F)F)c1,1,1,-2,1,-5,5
CC(=O)Nc1ccc(NC(=O)CCc2c(C)noc2C)cc1,/,/,5,1,-4,3
O=C(COC(=O)COc1ccccc1)NC1CCCC1,-1,/,-4,-5,-3,-6
COC(=O)c1c(NC(C)=O)sc2c1CCCCC2,-2,-1,7,104*,-2,2
N#Cc1sc2nc(C3CC3)cc(-c3ccccc3)c2c1N,2,4,-5,-5,4,0
COc1ccccc1/C=C(/CC(=O)NCc1ccc(F)cc1)c1nc2ccccc2s1,16*,5,12,-2,14,-3
COC(=O)c1cc(O)cc(OC)c1Oc1cc(C)cc(O)c1C(=O)O,0,1,/,41*,6,-23
O=C1c2ccccc2C(=O)c2c(NCc3cccnc3)cccc21,0,-2,2,2,2,5
Cc1ccc(-c2nc3ccc(C)cn3c2Cc2ccccc2C(F)(F)F)cc1,/,/,25,0,2,6
COc1cc(NS(=O)(=O)c2ccc(Br)cc2)c(OC)cc1NC(=O)c1ccco1,-1,5,/,7,4,68*
COc1ccc(OC)c(N2Cc3cc(C)c(C)cc3C2)c1,17*,18,11,2,13,3
CCCn1c(=O)c(C(=O)NNS(=O)(=O)c2ccc(C)cc2)c(O)c2ccccc21,7,0,-1,1,11,-1
O=C(Nc1ccc([N+](=O)[O-])cc1)Nc1ccc(OC(F)F)c(Cl)c1,17*,-2,-3,-4,-7,0
CCN1C(=O)/C(=C/c2ccc(C)s2)NC1=S,-3,7,5,6,-2,2
CC1CCN(c2cc(N3CCC(C)CC3)c([N+](=O)[O-])cc2/C=C(\C#N)c2nn(-c3ccccc3)c(N)c2C#N)CC1,-4,4,-3,8,51*,3
CCn1cc(C(=O)Nc2ccccc2)c(=O)c2ccc(C)nc21,-3,2,/,/,/,/
SMILES,PP1 inh,TPT1 inhibitor,Rpn11 block,CSN deneddyl inh,NadD inh,HNF4A DNA FP
Cc1ccc(Nc2cc(C)c3ccc(O)cc3n2)cc1C,17*,-2,2,-3,-10,4
C#CCOCCOCCOCCNc1nc(N2CCN(C(=O)CCCCCCCCCCNC(=O)[C@H]([C@@H](C)CC)n3cc(CCCCCN)nn3)CC2)nc(N2CCN(C(=O)CCCCCCCCCCNC(=O)[C@@H]([C@H](C)CC)n3cc(CCCCCN)nn3)CC2)n1,64*,-2,/,/,/,/
O=C(N/N=C/c1cccc([N+](=O)[O-])c1)c1cc2c(ccc3ccccc32)o1,1,1,11,15,6,-3
CSCCC(NC(=O)c1ccc(C(C)(C)C)cc1)C(=O)OCC(=O)N1CCCC1=O (centres undefined),-2,/,-13,67*,-2,0
Cc1ccc([N+](=O)[O-])cc1-c1[nH]c(-c2ccc(O)c(O)c2)nc1-c1ccccc1,6,-1,-9,2,31*,-6
Cc1cccc(S(=O)(=O)c2c(N)n(-c3ccccc3)c3nc4ccccc4nc23)c1,1,-2,11,2,12,-1
O=C(O)c1cc(O)c2c(c1)[C@H]([C@H]1c3cc(C(=O)O)cc(O)c3C(=O)c3c(O[C@@H]4O[C@H](CO)[C@@H](O)[C@H](O)[C@H]4O)cccc31)c1cccc(OC3O[C@H](CO)[C@@H](O)[C@H](O)[C@H]3O)c1C2=O (some centres undefined),86*,75*,21,-1,68*,-90
COc1ccc(CN2CCC(=O)N(CCO)CC2)cc1OC,0,0,-3,0,-4,1
O=C(CSc1ccccc1)Nc1nccs1,-5,-5,-1,4,-4,-1
O=C1CC(c2ccco2)Cc2nc(N3CCc4ccccc4C3)ncc21 (centres undefined),17*,1,2,17,28,-2
CCOC(=O)c1ccc(N/C=C/C(=O)c2ccc(OC)c(OC)c2)cc1,-3,1,2,101*,-8,-2
Cc1ccc(CNC(=O)c2nnn(CC(=O)Nc3cccc(C)c3C)c2N)cc1,-2,-1,16,36*,6,-3
Cc1cc(SCC(=O)N2CCN(C(=O)c3ccco3)CC2)c(C)cc1Br,2,/,-1,-2,-3,1
COc1cc(C2c3c([nH]c(=O)[nH]c3=O)Nc3ccc4ccccc4c32)ccc1O (centres undefined),6,-8,-10,6,4,1
O=C(Nc1ccc(-c2ccc3nncn3n2)cc1)c1ccc(Br)o1,1,4,14,64*,4,-6
NNc1nc2c(-c3cccc(C(F)(F)F)c3)nnn2c2ccccc12,/,/,/,18,25,36*
CCCCCCCCC(=O)N/N=C/c1ccccn1,-1,-1,-13,-7,-2,-3
Cc1c(Cl)cccc1NC(=S)Nc1ccc2[nH]c(=O)[nH]c2c1,-5,-1,-8,-3,-4,39*
Cc1ccc(C(=O)Nc2ccc(F)c(S(=O)(=O)N3CCOCC3)c2)s1,/,/,-1,1,-6,-3
